Results from ChEMBL document CHEMBL4052657, “Design, synthesis and biological evaluation of sulfonamide-substituted diphenylpyrimidine derivatives (Sul-DPPYs) as potent focal adhesion kinase (FAK) inhibitors with antitumor activity” (Bioorg Med Chem, 2017).

Experiments:
[1] = tested on: ASPC1; test: Antiproliferative activity against human AsPC1 cells after 72 hrs by CCK8 assay; settings: ASPC1, 72 h
[2] = tested on: BXPC-3; test: Antiproliferative activity against human BxPC3 cells after 72 hrs by CCK8 assay; settings: BXPC-3, 72 h
[3] = tested on: Ramos; test: Antiproliferative activity against human Ramos cells after 72 hrs by CCK8 assay; format: functional, cell-based
How it was run: (§1)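 Cells in RPMI-1640 with 10% FBS and 1% penicillin-streptomycin, 37 °C, 5% CO2. Seeded at 3,000 to 5,000 cells/well and grown one day, then exposed to compound for 72 h at 1.25 to 40 µmol/L, five replicates per concentration. CCK-8 read-out is absorbance at 450 nm. Dose-response curves used five concentrations. IC50 is the mean of at least three separate experiments.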

[4] = tested on: NCI-H1975; test: Antiproliferative activity against gefitinib-resistant human NCI-H1975 cells harboring FAK after 72 hrs by CCK8 assay; format: functional, cell-based; settings: NCI-H1975, 72 h; how it was run: as §1
[5] = tested on: PANC-1; test: Antiproliferative activity against human PANC1 cells after 72 hrs by CCK8 assay; settings: PANC-1, 72 h
[6] = tested on: L02; test: Antiproliferative activity against human LO2 cells after 72 hrs by CCK8 assay; settings: L02, 72 h

SMILES	IC50 [1] [nM]	IC50 [2] [µM]	IC50 [3] [µM]	IC50 [4] [µM]	IC50 [5] [nM]	IC50 [6] [µM]
CNC(=O)c1ccccc1Nc1nc(Nc2ccc(NS(=O)(=O)c3ccc(C)cc3)c(OC)c2)ncc1Cl	10100	22.5	12.1	8.5	> 40000	> 40
CNC(=O)c1ccccc1Nc1nc(Nc2ccc(Oc3ccc(NS(=O)(=O)C(F)(F)F)cc3)cc2)ncc1Cl	2390	5.86	14.4	4.1	1750	3.37
CNC(=O)c1ccccc1Nc1nc(Nc2ccc(N3CCOCC3)cc2OC)ncc1Cl	6730	1.03	–	–	> 20000	5.37
CNC(=O)c1ccccc1Nc1nc(Nc2ccc(NS(=O)(=O)c3ccc(C)cc3)cc2)ncc1Cl	1550	19.4	6.17	7.07	2760	28.7
CNC(=O)c1ccccc1Nc1nc(Nc2ccc(NS(=O)(=O)c3ccc(C)cc3)c(C)c2)ncc1Cl	2320	23.1	20.3	9.56	2990	27.5
